XiGFP reactiv: activators of inactive X chromosome reactivation, primary screen, imaging, XiGFP fibroblasts, GFP high-content imaging, set 2. XiGFP mouse fibroblasts, % GFP-positive cells imaging, 3 d; cells co-treated with 5-aza-dC sensitizer; scaled so ellipticine positive control = 100%. hit rate 0.055% among 360,000. AID 743238, 2013. activation, % at 7.58 µM;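 active means mean normalized replicate activation at least 10% and every replicate at or above 10%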;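 further: 0% = median of on-plate neutral control wells and 100% = ellipticine 6 µM median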
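Assay system – SV40-immortalized XiGFP fibroblast cells, line 68-5-11 · Buffer or medium – DMEM supplemented with 5-aza-dC as sensitizing agent · Dosing – one concentration, pinned · Benchmarks – positive control ellipticine, 6 µM final · Times – 3 days compound exposure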
FGF22 binding: binders of human FGF22 protein, primary screen, FGF22 synaptogenesis inhibitor project, biophysical, thermal shift, single point; Fibroblast growth factor 22 (Homo sapiens), Q9HCT0; recombinant FGF22 thermal shift, SYPRO orange fluorescence; percent of sucrose octasulfate shift, DMSO zero; activity (Tm shift, normalised), % at 9.99 µM; hit rate 1.5% among 340,000; AID 651658, 2012;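 active means mean Tm shift, scaled 0 neutral to 100 positive control, at about 1.3% or above, every replicate too, limit read from the data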
Target sequence (Q9HCT0 whole entry, looked up): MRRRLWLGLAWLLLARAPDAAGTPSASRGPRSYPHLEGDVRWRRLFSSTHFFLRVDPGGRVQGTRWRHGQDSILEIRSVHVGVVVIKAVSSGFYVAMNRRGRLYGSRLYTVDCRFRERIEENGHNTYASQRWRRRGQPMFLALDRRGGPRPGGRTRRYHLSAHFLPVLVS
DENV2 CPE: inhibitors of DENV2 cytopathic effect, primary screen, cell-based, plate reader, single concentration; DENV2-infected cells, cytopathic effect rescue; CPE inhibition, % at 9.99 µM; hit rate 1.7% among 350,000; AID 651640, 2012; in the data active means CPE inhibition above about 20%, passing the limit was not always enough; tested in BHK-21 cells;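 further: 0% = median of neutral control wells and 100% = median of positive control wells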
Statin myotox sup: suppressors of statin myotoxicity in C2C12 myotubes, primary screen, cell-based, single point, plate reader. rescue of ATP level, % at 7.49 µM. hit rate 0.78% among 330,000. C2C12 myotubes + simvastatin, ATP luminescence, 48 h; scaled: DMSO 0, geranylgeraniol control 100;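 active means mean ATP rescue above about 67%, or every replicate alone reaching that limit, limit read from the data, passing the limit was not always enough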;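 further: myotubes were challenged with 10 µM simvastatin during compound exposure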
PglD inh: C. jejuni PglD acetyltransferase inhibitors, primary screen, biochemical, DTNB colorimetric, single point. inhibition, % at 12.5 µM. hit rate 0.098% among 360,000. purified PglD enzyme, DTNB colorimetric CoA detection; in the data active means inhibition above about 16%, passing the limit was not always enough
E-selectin induc: E-selectin induction in HUVECs, primary screen, imaging, HUVEC, immunofluorescence imaging, single point; normalized: neutral wells 0, TNF-alpha wells 100; activation, % at 7.58 µM; hit rate 0.37% among 260,000;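 active means mean E-selectin-positive cell signal at least 10% of the positive control, reached in at least 60% of replicates, without over 20% cell loss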
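Read-out basis: % PE-positive cells; Test system: HUVEC primary endothelial cells; Technique: immunofluorescence imaging; Dosing: single-point compound dose.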
The depositor's hits bear a star; / = not tested or not shown; ! = not active in a repeat. This is a sample that favours compounds with a hit; in the whole collection about 3.3% have one here.

SMILES	XiGFP reactiv	FGF22 binding	DENV2 CPE	Statin myotox sup	PglD inh	E-selectin induc
O=C(C[C@@H]1CC[C@@H]2[C@H](COC[C@@H](O)CN2Cc2ccc(F)cc2)O1)NCCc1ccccc1	0	0	28*	24	-3	0
C[C@@H]1CN([C@H](C)CO)S(=O)(=O)c2ccc(C3=CCCC3)cc2O[C@@H]1CN(C)S(=O)(=O)c1cn(C)cn1	0	0	2	-97	5	1
CCN(CC)CCN(CC(=O)N(C1CCCCC1)C1CCCCC1)C(=O)c1cccnc1	0	44*	/	-10	/	0
Cn1cc([C@]2(O)C(=O)Nc3ccccc32)c2ccccc21	0	0	31*	/	/	0
CC(C)NC(=O)N(C)C[C@H]1Oc2ncc(C#CC3(O)CCCC3)cc2C(=O)N([C@@H](C)CO)C[C@@H]1C	0	0	32*	-4	-1	0
C[C@H](CO)N1C[C@H](C)[C@@H](CN(C)Cc2ccc(C(=O)O)cc2)Oc2ccc(NC(=O)Nc3cccc4ccccc34)cc2CC1=O	2	0	77*	14	-2	0
CC(C)OC(=O)N(C)C[C@@H]1OCc2cn(nn2)CCCC(=O)N([C@@H](C)CO)C[C@H]1C	0	0	36*!	2	3	-2
Cc1ccc(C2=NOC3(CC(=O)N(c4ccccc4)C3=O)C2)cc1 (stereo not given)	0	0	7	76*	9	/
CC(C)NC(=O)Nc1cccc2c1O[C@H](CN(C)C(=O)Nc1cccc3ccccc13)[C@@H](C)CN([C@@H](C)CO)C2=O	0	0	4	9	1	1
Cc1ccc(S(=O)(=O)Nc2ccc3c(c2)C(=O)N([C@H](C)CO)C[C@@H](C)[C@H](CN(C)C(=O)Nc2cccc4ccccc24)O3)cc1	-1	/	/	27	-1	0
O=C(CN1C(=O)c2ccccc2C1=O)NC1(C(=O)O)CCCC1	0	0	0	-2	7	0
CN(c1ccccc1)S(=O)(=O)c1cccc(NC(=O)CSc2n[nH]c(N)n2)c1	0	0	10	1	8	0
CCSc1nc(C2CC2)cc(-c2ccco2)c1C#N	/	/	/	100*	-12	/
CO[C@@H]1CN(C)C(=O)c2cc(NC(=O)C3CC3)ccc2OC[C@@H](C)N(Cc2ccccc2)C[C@@H]1C	0	0	3	26	4	0
O=C(C[C@@H]1C[C@H]2c3cc(NC(=O)C4CCC4)ccc3O[C@H]2[C@@H](CO)O1)NCCc1ccccc1	0	0	1	-1	2	0
OCCNCCCCOc1cccc(Br)c1	0	0	39*	/	/	/
Nc1ccccc1Nc1cc(-c2ccccc2)nn1-c1cccc(Cl)c1	0	0	20*	/	/	/
C=CCc1cccc(OC)c1OCCOCCNCCO	/	/	/	83*	0	/
CO[C@H]1CN(C)C(=O)c2ccc(NC(C)=O)cc2OC[C@H](C)N(C(=O)CC2CC2)C[C@@H]1C	0	/	-2	/	/	0
COC(=O)c1[nH]c2ccccc2c1NC(=O)/C=C/c1ccc2c(c1)OCO2	0	0	38*	/	0	-1
COCCn1c(SCC(=O)N2CCCCC2)nc2c(c1=O)SCC2	0	0	10	/	2	4
O=C(C[C@H]1C[C@H]2c3cc(NC(=O)Nc4ccccc4F)ccc3O[C@H]2[C@H](CO)O1)NCC1CC1	0	0	7	3	-2	-1
Cc1ccc(NC(=O)Nc2ccc(F)c(Cl)c2)cc1	1	0	0	-27	/	0
CC(=O)NC[C@H]1[C@@H](c2ccc(-c3cccc(F)c3)cc2)[C@H](CO)N1C(C)=O	0	0	7	-1	-4	0
C[C@H]1CN([C@@H](C)CO)C(=O)Cc2cc(NC(=O)c3ccncc3)ccc2O[C@@H]1CN(C)Cc1ccc(C(F)(F)F)cc1	-1	-1	-3	41	-2	0
SMILES	XiGFP reactiv	FGF22 binding	DENV2 CPE	Statin myotox sup	PglD inh	E-selectin induc
O=S(=O)(Nc1cccc(S(=O)(=O)N2CCCCC2)c1)c1ccccc1F	0	44*	-2	0	0	1
CC(C)CC#Cc1ccc2c(c1)O[C@@H](CN(C)Cc1cncnc1)[C@H](C)CN([C@@H](C)CO)S2(=O)=O	-1	-1	24*	-49	-1	0
CC(OC(=O)c1ccncc1)C(=O)Nc1cccc([N+](=O)[O-])c1 (stereo not given)	0	43*	-2	/	/	4
CCCNC(=O)N(C)C[C@H]1Oc2cc(C3=CCCCC3)ccc2S(=O)(=O)N([C@@H](C)CO)C[C@H]1C	0	0	-4	-22	-5	1
CCOC(=O)c1c(NC(=O)Cc2cccs2)sc(C(=O)NC2CCCCC2)c1C	/	/	/	78*	3	/
COc1ccc(S(=O)(=O)Nc2ccc3c(c2)C(=O)N([C@@H](C)CO)C[C@H](C)[C@H](CN(C)C(=O)Nc2ccc(C(F)(F)F)cc2)OCCCC[C@@H](C)O3)cc1	0	0	-2	/	-1	0
CC(C)NC(=O)Nc1ccc2c(c1)C(=O)N([C@@H](C)CO)C[C@H](C)[C@H](CN(C)C(=O)Nc1ccc3c(c1)OCO3)O2	1	1	87*	6	1	0
C[C@@H]1CN([C@H](C)CO)C(=O)Cc2cc(NC(=O)CCN3CCOCC3)ccc2O[C@@H]1CN(C)S(=O)(=O)c1cn(C)cn1	0	0	22*	38	3	-8

Assay outcomes from PubChem BioAssay.
